Where a name gives a salt, the structure may show the parent alone.
Assays:
[1] = tested on: Botrytis cinerea; experiment: Antifungal activity against Botryotinia fuckeliana assessed as growth inhibition at 500 ug/mL after 4 days; type: functional; details: 96 h, read-out: GI
Summary of the method: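 Mycelial plug of B. cinerea was placed at the centre of PDA dishes containing test sample at 25 to 500 μg/mL. Colony diameter (mm) was read after 4 days, in triplicate.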

[2] = tested on: Escherichia coli; experiment: Antibacterial activity against Escherichia coli using 50 uL of compound solution from 500 ug/mL stock solution after 24 hr by agar disk diffusion method; type: functional
Summary of the method: (§1)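 Agar disk diffusion. Plates were spread with 1 mL culture containing 1 × 10^7 CFU: S. aureus and E. coli on tryptic soy agar, B. cereus and P. aeruginosa on nutrient agar. Each 8 mm filter-paper disc was blotted with 50 μL of a 500 μg/mL sample. Kanamycin sulfate 50 μg/mL discs were the positive control. Plates ran 24 h at 37 °C, and inhibition-zone diameter was measured in triplicate.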

[3] = tested on: Staphylococcus aureus; experiment: Antibacterial activity against Staphylococcus aureus using 50 uL of compound solution from 500 ug/mL stock solution after 24 hr by agar disk diffusion method; type: functional; summary of the method: as §1
[4] = tested on: Bacillus cereus; experiment: Antibacterial activity against Bacillus cereus using 50 uL of compound solution from 500 ug/mL stock solution after 24 hr by agar disk diffusion method; type: functional; summary of the method: as §1
[5] = tested on: Rhizoctonia solani; experiment: Antifungal activity against Rhizoctonia solani assessed as growth inhibition at 500 ug/mL after 2 days; type: functional; details: 48 h, read-out: GI
Summary of the method: (§2)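 Rhizoctonia solani plugs were set centrally on PDA dishes holding test sample at 25 to 500 μg/mL. Mycelial diameter (mm) was measured after 2 days, in triplicate.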

[6] = tested on: Pseudomonas aeruginosa; experiment: Antibacterial activity against Pseudomonas aeruginosa using 50 uL of compound solution from 500 ug/mL stock solution after 24 hr by agar disk diffusion method; type: functional; summary of the method: as §1
[7] = tested on: Staphylococcus aureus; experiment: Antibacterial activity against Staphylococcus aureus after 24 hr by agar disk diffusion method; type: functional, organism-based; summary of the method: as §1
[8] = tested on: Botrytis cinerea; experiment: Antifungal activity against Botryotinia fuckeliana as inhibition of mycelium growth after 4 days; type: functional, organism-based
Summary of the method: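 Mycelial plugs of the pathogen placed at the centre of PDA Petri dishes holding 10 mL of test sample at 25 to 500 μg/mL. Mycelial diameter (mm) measured after 4 days for B. cinerea. Run in triplicate.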

[9] = tested on: Rhizoctonia solani; experiment: Antifungal activity against Rhizoctonia solani assessed as inhibition of mycelium growth after 2 days; type: functional, organism-based; summary of the method: as §2
[10] = tested on: Staphylococcus aureus; experiment: Antibacterial activity against Staphylococcus aureus at 50 ug/mL after 24 hr by agar disk diffusion method; type: functional; details: read-out: DIZ
[11] = tested on: Pseudomonas aeruginosa; experiment: Antibacterial activity against Pseudomonas aeruginosa at 50 ug/mL after 24 hr by agar disk diffusion method; type: functional; details: read-out: DIZ
[12] = tested on: Bacillus cereus; experiment: Antibacterial activity against Bacillus cereus at 50 ug/mL after 24 hr by agar disk diffusion method; type: functional; details: read-out: DIZ
[13] = tested on: Escherichia coli; experiment: Antibacterial activity against Escherichia coli at 50 ug/mL after 24 hr by agar disk diffusion method; type: functional; details: read-out: DIZ

Structure (SMILES)	inhibition of growth at 500 µg/mL [1]	diameter of the inhibition zone (DIZ) [2]	diameter of the inhibition zone (DIZ) [3]	diameter of the inhibition zone (DIZ) [4]	inhibition of growth at 500 µg/mL [5]	diameter of the inhibition zone (DIZ) [6]	IC50 [7]	growth inhibition (GI) [8]	growth inhibition (GI) [9]	zone of inhibition at 50 µg/mL [10]	zone of inhibition at 50 µg/mL [11]	zone of inhibition at 50 µg/mL [12]	zone of inhibition at 50 µg/mL [13]
Cc1cc(O)c2c(c1)C(=O)c1ccccc1C2=O [PACHYBASIN]	6%	<10 mm	10.33 mm	<10 mm	13.9%	<10 mm	–	–	–	–	–	–	–
Cc1cc(O)c2c(c1)C(=O)c1cccc(O)c1C2=O [CHRYSOPHANOL]	22.5%	<10 mm	<10 mm	<10 mm	21.2%	<10 mm	–	–	–	–	–	–	–
Cc1cc(O)c2c(c1)C(=O)c1cc(O)cc(O)c1C2=O [EMODIN]	51.7%	<10 mm	11 mm	10 mm	39%	<10 mm	46.3 µM	Dose-dependent effect	–	–	–	–	–
O=C1c2cc(CO)cc(O)c2C(=O)c2cccc(O)c21	53.7%	<10 mm	17.67 mm	10.66 mm	25.4%	<10 mm	117 µM	–	Dose-dependent effect	–	–	–	–
O=C1c2ccc(O)cc2C(=O)c2c(O)cc(CO)cc21	92.8%	<10 mm	14.33 mm	<10 mm	67.3%	<10 mm	221 µM	Dose-dependent effect	–	–	–	–	–
NC[C@H]1O[C@H](O[C@H]2[C@H](O)[C@@H](O[C@H]3O[C@H](CO)[C@@H](O)[C@H](N)[C@H]3O)[C@H](N)C[C@@H]2N)[C@H](O)[C@@H](O)[C@@H]1O [KANAMYCIN SULFATE]	–	–	–	–	–	–	–	–	–	13 mm	13 mm	15 mm	12 mm
O=C1c2ccccc2C(=O)c2c(O)cc(CO)cc21 [OMEGA-HYDROXYPACHYBASIN]	47.3%	<10 mm	20 mm	11 mm	41.5%	<10 mm	123 µM	–	–	–	–	–	–
